About 140 (0.15%) of roughly 96,000 compounds were called active.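 How the source made its calls: active means mean replicate inhibition above about 25%, with at least 55% of replicates also reaching it (limit read from the data, passing the limit was not always enough); inconclusive means only one of those two conditions met; inactive means neither condition met.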 The full list was thinned out, with actives kept by preference.
Molecular target: Lysine-specific demethylase 4C (Homo sapiens) (UniProt Q9H3R0)
Sequence (Q9H3R0 2-372 limits assumed): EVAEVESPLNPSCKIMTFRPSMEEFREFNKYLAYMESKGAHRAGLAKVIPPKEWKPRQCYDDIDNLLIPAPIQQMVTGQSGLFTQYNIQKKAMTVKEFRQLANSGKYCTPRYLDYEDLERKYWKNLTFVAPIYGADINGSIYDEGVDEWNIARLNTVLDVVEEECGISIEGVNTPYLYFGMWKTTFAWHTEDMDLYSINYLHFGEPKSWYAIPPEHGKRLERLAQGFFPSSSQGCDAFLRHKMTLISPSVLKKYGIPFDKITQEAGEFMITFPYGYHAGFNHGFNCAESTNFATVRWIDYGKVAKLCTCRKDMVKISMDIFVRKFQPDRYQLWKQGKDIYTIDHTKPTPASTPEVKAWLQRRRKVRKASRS
Assay: inhibitors of GASC-1 (KDM4C) histone demethylase, primary screen, biochemical, single concentration HTS (AID 720574)
Conditions: GST-KDM4C 2-372, H3K9me3 peptide, LANCE TR-FRET; at 12.5 µM; stronger effect = higher value
Procedure, shortened: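 Assay system: GST-GASC-1 enzyme fragment 2-372 | Amount: 10 nM enzyme | Medium: HEPES buffer, pH 7.5, plus ascorbate | Reagent: H3K9me3 peptide substrate, Fe(II), 2-oxoglutarate | Doses: Single-point compound screen | Incubation: 30 min demethylation and 1 h detection at room temperature | Measured by: LANCE TR-FRET, excitation 340 nm, emissions 618 and 671 nm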

inhibition, inactive:
CN(C)Cc1cn(CC[C@H]2CC[C@@H](NS(=O)(=O)c3ccccc3)[C@H](CO)O2)nn1 0.714%
CO[C@@H]1CN(C)C(=O)c2ccc(NC(=O)NC(C)C)cc2OC[C@@H](C)N(Cc2ccc(-c3ccccn3)cc2)C[C@H]1C 0.434%
CC(C)(C)[S@@](=O)N1Cc2cc(C(=O)N3CCOCC3)nc(-c3cccc(-c4ccc(C#N)cc4)c3)c2[C@H]1CCO 1.6%
Cc1ccc(S(=O)(=O)NCC[C@H]2CC[C@H](NC(=O)c3ccccn3)[C@H](CO)O2)cc1 -1.29%
C[C@H](CO)N1C[C@H](C)[C@H](CN(C)Cc2ccncc2)Oc2ncc(C#CCC3CCCCC3)cc2C1=O 2.4%
COc1ccc(-c2cn(CC[C@H]3CC[C@@H](N)[C@H](CO)O3)nn2)cc1 -0.108%
O=C(NC[C@@H]1N[C@@H](CO)[C@H]1c1ccc(-c2cccnc2)cc1)c1cccc(F)c1 -0.99%
COc1ccc2c3c(n(C)c2c1)[C@H](CO)N(C(=O)NC(C)C)CC31CCN(C(=O)NC(C)C)CC1 0.238%
O=C(NCC[C@H]1CC[C@@H](NC(=O)C2CC2)[C@H](CO)O1)c1ccc(F)cc1 -0.983%
CC(=O)N1[C@H](CO)[C@@H](c2ccccc2)[C@@H]1CN(CC(C)C)C(=O)c1ccccn1 4.04%
CC(C)NC(=O)N(C)C[C@@H]1OCCCC[C@@H](C)Oc2ccc(NC(=O)NC3CCCCC3)cc2C(=O)N([C@@H](C)CO)C[C@@H]1C 0.134%
CCCC(=O)Nc1ccc2c(c1)C(=O)N(C)[C@@H]1CC[C@H](CC(=O)NCCOC)O[C@H]1CO2 0.186%
COc1ccccc1CNC(=O)C[C@H]1C[C@@H]2c3cc(NC(=O)Nc4ccccc4F)ccc3O[C@@H]2[C@H](CO)O1 -9.36%
CCC(=O)Nc1ccc2c(c1)C(=O)N(C)C[C@@H](OC)[C@@H](C)CN(C(=O)CN(C)C)[C@@H](C)CO2 1.55%
COc1cccc(-c2ccc3n(c2=O)C[C@@H]2[C@@H](CO)[C@H](C(=O)NC4CCC4)[C@H]3N2C)c1 1.02%
CO[C@H]1CN(C)C(=O)c2cc(NS(C)(=O)=O)ccc2OC[C@@H](C)N(C(=O)NC(C)C)C[C@@H]1C 1.54%
CCC(=O)Nc1ccc2c(c1)C(=O)N(C)C[C@@H](OC)[C@H](C)CN(Cc1cccnc1)[C@@H](C)CO2 -0.624%

From PubChem BioAssay AID720574 (Broad Institute, 2013)
